What is called pA2 is a measure of antagonist potency on a negative log scale.

From ChEMBL document CHEMBL3244362, “Photoaffinity labeling of the angiotensin II receptor. 3. Receptor inactivation with photolabile hormone analogues” (J Med Chem, 1979) come the findings set out here.

Test [1] is filed under the species Oryctolagus cuniculus. Kind of test: Intrinsic activity at angiotensin 2 receptor in albino New Zealand rabbit aorta in absence of UV light. The class given is tissue-based. A digest of the protocol:
(§1)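 Rabbit aortic strips were suspended in Krebs solution at 37 °C, gassed with 95% O2/5% CO2, at 2.0 g tension, and equilibrated 60–90 min with bath changes every 10–15 min. Isometric contraction was recorded by force transducer in the dark. PD2 is the −log agonist concentration giving half-maximal contraction. pA2 is the −log antagonist concentration reducing a double agonist dose to a single-dose response. αE is intrinsic activity.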

Test [2] is filed under the species Oryctolagus cuniculus. Kind of test: Agonist activity at angiotensin 2 receptor in albino New Zealand rabbit aorta in absence of UV light. The class given is tissue-based. Put shortly:
as §1

The species entered for test [3] is Oryctolagus cuniculus. Kind of test: Binding affinity to angiotensin 2 receptor in albino New Zealand rabbit aorta relative to [Sar1]AT in absence of UV light.
Test [4] is filed under the species Oryctolagus cuniculus. Kind of test: Inactivation of angiotensin 2 receptor in albino New Zealand rabbit aorta assessed as relaxation of angiotensin-induced contraction at 10 uM treated for 180 mins followed by UV light exposed for 10 mins relative to control in presence of [Leu8]-AT. The arrangement: scale not given: the % may be the effect or the level left. Type of test: tissue-based. Put shortly:
(§2)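 Protection protocol: aortic strips in Krebs at 37 °C were given AT 0.2 μM at 60 and 120 min, then preincubated 15 min with [Leu8]AT 5 μM (final) before the photolabel plus (4'amino)Phe 0.6 mM. After 5 min at maximal contraction, strips were UV-irradiated 10 min and washed only after photolysis. Residual AT response at 280 min was expressed as % of nonirradiated, identically incubated references.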

The species named for test [5] is Oryctolagus cuniculus. Kind of test: Inactivation of angiotensin 2 receptor in albino New Zealand rabbit aorta assessed as relaxation of angiotensin-induced contraction at 10 uM treated for 180 mins followed by UV light exposed for 10 mins relative to control in presence of noradrenaline. The class given is tissue-based. The arrangement: scale not given: the % may be the effect or the level left. A digest of the protocol: (§3)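 Strips in Krebs at 37 °C (95% O2/5% CO2, 2.0 g tension) received AT 0.2 μM at 60 and 120 min. The control agonist was noradrenaline for aorta and serotonin for stomach. At 180 min, peptide plus (4'amino)Phe 0.6 mM was added; after 5 min at maximal contraction, strips were UV-irradiated (365 nm black light) for 10 min and washed. AT response at 280 min was expressed as % of nonirradiated references. At least seven experiments; mean ± SE.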

The target in test [6] is T1, Angiotensin II receptor (Rattus norvegicus) (UniProt P29089+P25095+P35351). Kind of test: Inactivation of angiotensin 2 receptor in Wistar rat aorta assessed as relaxation of angiotensin-induced contraction at 0.1 uM treated for 180 mins followed by UV light exposed for 10 mins relative to control in presence of noradrenaline. A digest of the protocol:
as §3

The species named for test [7] is Oryctolagus cuniculus. Kind of test: Inactivation of angiotensin 2 receptor in albino New Zealand rabbit aorta assessed as relaxation of angiotensin-induced contraction at 0.4 uM treated for 180 mins followed by UV light exposed for 10 mins relative to control in presence of noradrenaline. The arrangement: scale not given: the % may be the effect or the level left. Type of test: tissue-based. Put shortly:
as §3

Test [8] is filed under the species Oryctolagus cuniculus. Kind of test: Inactivation of angiotensin 2 receptor in albino New Zealand rabbit aorta assessed as relaxation of angiotensin-induced contraction at 0.4 uM treated for 180 mins followed by UV light exposed for 10 mins relative to control in presence of [Leu8]-AT. The class given is tissue-based. Details: scale not given: the % may be the effect or the level left. A digest of the protocol: as §2

The species entered for test [9] is Oryctolagus cuniculus. Kind of test: Inactivation of angiotensin 2 receptor in albino New Zealand rabbit aorta assessed as relaxation of angiotensin-induced contraction at 0.2 uM treated for 180 mins followed by UV light exposed for 10 mins relative to control in presence of noradrenaline. The class given is tissue-based. The arrangement: scale not given: the % may be the effect or the level left. Put shortly:
as §3

The species entered for test [10] is Oryctolagus cuniculus. Kind of test: Inactivation of angiotensin 2 receptor in albino New Zealand rabbit aorta assessed as relaxation of angiotensin-induced contraction at 0.2 uM treated for 180 mins followed by UV light exposed for 10 mins relative to control in presence of [Leu8]-AT. Type of test: tissue-based. Details: scale not given: the % may be the effect or the level left. Put shortly:
as §2

Test [11] is filed under the species Oryctolagus cuniculus. Kind of test: Inactivation of angiotensin 2 receptor in albino New Zealand rabbit aorta assessed as relaxation of angiotensin-induced contraction at 5 uM treated for 180 mins followed by UV light exposed for 10 mins relative to control in presence of noradrenaline. The class given is tissue-based. Details: scale not given: the % may be the effect or the level left. A digest of the protocol:
as §3

Test [12] is filed under the species Oryctolagus cuniculus. Kind of test: Inactivation of angiotensin 2 receptor in albino New Zealand rabbit aorta assessed as relaxation of angiotensin-induced contraction at 5 uM treated for 180 mins followed by UV light exposed for 10 mins relative to control in presence of [Leu8]-AT. Type of test: tissue-based. The arrangement: scale not given: the % may be the effect or the level left. A digest of the protocol: as §2

Test [13] has as its target T1, Angiotensin II receptor (Rattus norvegicus). Kind of test: Inactivation of angiotensin 2 receptor in Wistar rat stomach assessed as relaxation of angiotensin-induced contraction at 1 uM treated for 180 mins followed by UV light exposed for 10 mins relative to control in presence of serotonin. Put shortly:
as §3

Test [14] can be described thus: Antagonist activity at angiotensin 2 receptor in albino New Zealand rabbit aorta in absence of UV light. Type of test: tissue-based, Oryctolagus cuniculus. A digest of the protocol: as §1

Activity calls are given as the source filed them. The calls are words filed in the database; no cut-off is given here. Square brackets hold non-standard residues; d marks the D form. Peptide text beside a SMILES is read from it. Phe(4-NO2) = N[C@@H](Cc1ccc([N+](=O)[O-])cc1)C(=O)O; Phe(4-N3) = [N-]=[N+]=Nc1ccc(C[C@H](N)C(=O)O)cc1; Phe(4-N2+) = N#[N+]c1ccc(C[C@H](N)C(=O)O)cc1; Sar = CNCC(=O)O A value given as a limit tells only on which side of the number the result lay.

Turning to `CNCC(=O)N[C@@H](CCCNC(=N)N)C(=O)N[C@H](C(=O)N[C@@H](Cc1ccc([N+]#N)cc1)C(=O)N[C@H](C(=O)N[C@@H](Cc1cnc[nH]1)C(=O)N1CCC[C@H]1C(=O)N[C@@H](Cc1ccc([N+]#N)cc1)C(=O)O)C(C)C)C(C)C` (H-[Sar]RV[Phe(4-N2+)]VHP[Phe(4-N2+)]-OH), the Intrinsic activity in the test listed under Oryctolagus cuniculus [1] came out at 1. In the test filed under Oryctolagus cuniculus [2], this compound showed a pD2 of 7.36. This compound had an RBA in the test listed under Oryctolagus cuniculus [3] of 1.3%.

As for `CNCC(=O)N[C@@H](CCCNC(=N)N)C(=O)N[C@H](C(=O)N[C@@H](Cc1ccc(N=[N+]=[N-])cc1)C(=O)N[C@H](C(=O)N[C@@H](Cc1cnc[nH]1)C(=O)N1CCC[C@H]1C(=O)N[C@@H](Cc1ccc(N=[N+]=[N-])cc1)C(=O)O)C(C)C)C(C)C` (H-[Sar]RV[Phe(4-N3)]VHP[Phe(4-N3)]-OH), the Activity in the test filed under Oryctolagus cuniculus [4] turned out to be 92%; in the test listed under Oryctolagus cuniculus [5] it was 100%. Moreover, in the test listed under Oryctolagus cuniculus [1], the Intrinsic activity amounted to 0.8. This compound also yielded a pD2 in the test filed under Oryctolagus cuniculus [2] of 6.12. In the test filed under Oryctolagus cuniculus [3], this compound came in with an RBA of 0.07%.

As for `CNCC(=O)N[C@@H](CCCNC(=N)N)C(=O)N[C@H](C(=O)N[C@@H](Cc1ccc(O)cc1)C(=O)N[C@H](C(=O)N[C@@H](Cc1cnc[nH]1)C(=O)N1CCC[C@H]1C(=O)N[C@@H](Cc1ccc(N=[N+]=[N-])cc1)C(=O)O)C(C)C)C(C)C`, in [6], the inhibition result is “Active”. Also, the Activity in the test filed under Oryctolagus cuniculus [7] is 100%; in the test filed under Oryctolagus cuniculus [8] it was 103%. The compound also displayed an Intrinsic activity in the test filed under Oryctolagus cuniculus [1] of 1. Also, the pD2 in the test listed under Oryctolagus cuniculus [2] came to 8.72. In the test filed under Oryctolagus cuniculus [3], this compound displayed an RBA of 31%.

With `CNCC(=O)N[C@@H](CCCNC(=N)N)C(=O)N[C@H](C(=O)N[C@@H](Cc1ccc(O)cc1)C(=O)N[C@H](C(=O)N[C@@H](Cc1cnc[nH]1)C(=O)N1CCC[C@H]1C(=O)N[C@@H](Cc1ccc([N+](=O)[O-])cc1)C(=O)O)C(C)C)C(C)C`, the Activity in the test filed under Oryctolagus cuniculus [7] stood at 95%. The compound also displayed an Intrinsic activity in the test listed under Oryctolagus cuniculus [1] of 0.46. The pD2 in the test listed under Oryctolagus cuniculus [2] was 9.07. In addition, the RBA in the test filed under Oryctolagus cuniculus [3] worked out at 69%.

In turn, `CNCC(=O)N[C@@H](CCCNC(=N)N)C(=O)N[C@H](C(=O)N[C@@H](Cc1ccc(O)cc1)C(=O)N[C@H](C(=O)N[C@@H](Cc1cnc[nH]1)C(=O)N1CCC[C@H]1C(=O)N[C@@H](Cc1ccccc1)C(=O)O)C(C)C)C(C)C` (H-[Sar]RVYVHPF-OH) showed an Intrinsic activity in the test listed under Oryctolagus cuniculus [1] of 1. Further, the Activity in the test filed under Oryctolagus cuniculus [9] and in the test filed under Oryctolagus cuniculus [10] was 100% throughout. In the test filed under Oryctolagus cuniculus [2], this compound yielded a pD2 of 9.23.

On to `CNCC(=O)N[C@@H](CCCNC(=N)N)C(=O)N[C@H](C(=O)N[C@@H](Cc1ccc(N=[N+]=[N-])cc1)C(=O)N[C@H](C(=O)N[C@@H](Cc1cnc[nH]1)C(=O)N1CCC[C@H]1C(=O)N[C@@H](Cc1ccccc1)C(=O)O)C(C)C)C(C)C` (H-[Sar]RV[Phe(4-N3)]VHPF-OH), for which the results for the Activity in the test listed under Oryctolagus cuniculus [11] and in the test filed under Oryctolagus cuniculus [12] were 98% and 64%, respectively. Moreover, in the test filed under Oryctolagus cuniculus [1], the Intrinsic activity turned out to be 0.75. Further, the pD2 in the test filed under Oryctolagus cuniculus [2] turned out to be 6.65. The same compound registered an RBA in the test filed under Oryctolagus cuniculus [3] of 0.26%.

Consider `CNCC(=O)N[C@@H](CCCNC(=N)N)C(=O)N[C@H](C(=O)N[C@@H](Cc1ccc([N+]#N)cc1)C(=O)N[C@H](C(=O)N[C@@H](Cc1cnc[nH]1)C(=O)N1CCC[C@H]1C(=O)N[C@@H](Cc1ccccc1)C(=O)O)C(C)C)C(C)C` (H-[Sar]RV[Phe(4-N2+)]VHPF-OH), for which the Intrinsic activity in the test filed under Oryctolagus cuniculus [1] was 1. Also, the pD2 in the test listed under Oryctolagus cuniculus [2] turned out to be 7.05. For the same compound, the RBA in the test filed under Oryctolagus cuniculus [3] was found to be 0.66%.

For the compound `CNCC(=O)N[C@@H](CCCNC(=N)N)C(=O)N[C@H](C(=O)N[C@@H](Cc1ccc([N+](=O)[O-])cc1)C(=O)N[C@H](C(=O)N[C@@H](Cc1cnc[nH]1)C(=O)N1CCC[C@H]1C(=O)N[C@@H](Cc1ccccc1)C(=O)O)C(C)C)C(C)C` (H-[Sar]RV[Phe(4-NO2)]VHPF-OH), in test [13], the inhibition entry was “inactive”. Also, the Activity in the test listed under Oryctolagus cuniculus [4] is 102%; in the test filed under Oryctolagus cuniculus [5], 105%. For the same compound, in test [14], the pA2 is less than 5. Further, in the test filed under Oryctolagus cuniculus [1], the Intrinsic activity came to 0. The compound also gave a pD2 in the test listed under Oryctolagus cuniculus [2] of less than 5. Further, the RBA in the test listed under Oryctolagus cuniculus [3] was 0%.

As to `CNCC(=O)N[C@@H](CCCNC(=N)N)C(=O)N[C@H](C(=O)N[C@@H](Cc1ccc([N+](=O)[O-])cc1)C(=O)N[C@H](C(=O)N[C@@H](Cc1cnc[nH]1)C(=O)N1CCC[C@H]1C(=O)N[C@@H](Cc1ccc([N+](=O)[O-])cc1)C(=O)O)C(C)C)C(C)C` (H-[Sar]RV[Phe(4-NO2)]VHP[Phe(4-NO2)]-OH), in the test listed under Oryctolagus cuniculus [5], the Activity came out at 99%. Further, in the test filed under Oryctolagus cuniculus [1], the Intrinsic activity was found to be 0.5. In addition, in the test listed under Oryctolagus cuniculus [2], the pD2 stood at 6.02. Besides, the RBA in the test filed under Oryctolagus cuniculus [3] amounted to 0.06%.

`CNCC(=O)N[C@@H](CCCNC(=N)N)C(=O)N[C@H](C(=O)N[C@@H](Cc1ccc(O)cc1)C(=O)N[C@H](C(=O)N[C@@H](Cc1cnc[nH]1)C(=O)N1CCC[C@H]1C(=O)N[C@@H](Cc1ccc([N+]#N)cc1)C(=O)O)C(C)C)C(C)C`: the Activity in the test listed under Oryctolagus cuniculus [11] was 78%; in the test listed under Oryctolagus cuniculus [12] it was 72%. This compound also showed an Intrinsic activity in the test filed under Oryctolagus cuniculus [1] of 1. The pD2 in the test listed under Oryctolagus cuniculus [2] amounted to 8.33. The compound also registered an RBA in the test listed under Oryctolagus cuniculus [3] of 13%.
